Published values collected from several papers.
pIC50, pKd, pKi: −log10 of the molar value.
Neuronal acetylcholine receptor subunit alpha-4/beta-2: Neuronal acetylcholine receptor subunit alpha-4/beta-2 (Mus musculus, UniProt O70174+Q9ERK7)
HTR7: 5-hydroxytryptamine receptor 7 (HTR7, Homo sapiens, UniProt P34969)
Long-chain-fatty-acid--AMP ligase FadD28: Long-chain-fatty-acid--AMP ligase FadD28 (Mycobacterium tuberculosis, UniProt P9WQ59)

Structure (SMILES)	target	test	setting	measurement	value
CN1[C@@H]2CC[C@H]1C=C(c1cncc(Br)c1)C2	Neuronal acetylcholine receptor subunit alpha-4/beta-2	ligand displacement, radioligand	cell membranes	pKi	8.64
CN(C)CCc1c[nH]c2ccccc12	HTR7	ligand displacement, radioligand	–	pKi	6.68
CCCCCCCCCCCCCC(=O)NS(=O)(=O)OC[C@H]1O[C@@H](n2cnc3c(N)ncnc32)[C@H](O)[C@@H]1O	Long-chain-fatty-acid--AMP ligase FadD28	binding, ITC	–	pKd	6.44
FC(F)(F)c1cccc(N2CCNCC2)c1	HTR7	ligand displacement, radioligand	cell membranes	pKi	5.79
CCCCCCCCCCCC(=O)NS(=O)(=O)OC[C@H]1O[C@@H](n2cnc3c(N)ncnc32)[C@H](O)[C@@H]1O	Long-chain-fatty-acid--AMP ligase FadD28	enzyme activity, inhibitor	–	pKi	5.22
N#Cc1ccc(C(=O)NOCc2ccc(C(F)(F)F)cc2)cc1	NAD-dependent protein deacylase sirtuin-6 (SIRT6, Homo sapiens, UniProt Q8N6T7)	enzyme activity, inhibitor, fluorescence	–	pIC50	4.83
CC[C@@H](CO)NC(=O)[C@@H]1C=C2c3cccc4c3c(cn4C)C[C@H]2N(C)C1	HTR7	ligand displacement, radioligand	cell membranes	pKi	7.49
CCCCCCCCCCCCCC(=O)NS(=O)(=O)OC[C@H]1O[C@@H](n2cnc3c(N)nc(C#CCOCCOCCOCCNC(=O)c4ccc(C(=O)O)c(-c5c6ccc(=[N+](C)C)cc-6oc6cc(N(C)C)ccc56)c4)nc32)[C@H](O)[C@@H]1O	Long-chain-fatty-acid--AMP ligase FadD28	binding, FP	–	pKd	6.61
CNC(C)C/C=C/c1cncc(C#Cc2ccccc2)c1 (stereo not drawn)	Neuronal acetylcholine receptor subunit alpha-4/beta-2	ligand displacement, radioligand	cell membranes	pKi	6.87
